Test: Toxicity liver stage against HepG2, at 10uM
Type: cell-based
Parameters: test concentration 10 uM, cell line HepG2-A16-CD81EGFP
Settings: human, HepG2-A16-CD81EGFP cells; read-out: INHIBITION
How it was run: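 Uninfected HepG2-A16-CD81EGFP cells, 3 × 10^3 per well, 1536-well, plated on prespotted compound at 10 μM final, parasite-free screening media added to match infected plates; puromycin 10 μM positive, DMSO 0.5% negative; run in parallel with 48 h PbLuc assay at 37 °C, 5% CO2; viability by CellTiter-Glo luminescence, normalized to controls.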

Row | SMILES | cytotoxicity at 10 µM [%]
1 | COCCCNS(=O)(=O)c1ccc(N2CCCCS2(=O)=O)cc1 | 0.308
2 | CN(C)C(=O)c1cccc(CNc2ccc(C#N)cn2)c1 | -4.73
3 | CCOC(=O)CCn1cnc2onc(-c3ccc(OC)cc3)c2c1=O | 18.8
4 | N#Cc1nc(COc2ccc3c(c2)OCO3)oc1NC1CCCCC1 | -41.4
5 | Cc1cnc2c(c1NCc1cccnc1)c(=O)n(C)c(=O)n2C | -2.02
6 | O=C(NCC1CCN(c2ncccn2)CC1)c1cnccn1 | 2.84
7 | O=S(=O)(NCC(O)c1ccc(C(F)(F)F)cc1)C1CC1 (stereo not given) | -6.9
8 | O=C(Cc1cccs1)Nc1cnn(C2CCOCC2)c1 | -0.779
9 | COCC1c2nnn(CC3CC3)c2CCN1C(=O)c1sccc1C (stereo not given) | -147
10 | CC(C)c1cccc(NC(=O)Cn2c(=O)n(C)c(=O)c3sccc32)c1 | 42
11 | COC(=O)c1cccc(C(=O)N2CCN(c3cccc(C)c3C)CC2)n1 | 79.9
12 | CC(C(=O)NN1CCOCC1)n1nc(C(F)(F)F)c(Cl)c1C1CC1 (stereo not given) | -0.37
13 | Cc1ccccc1CN1CCCC1c1cccc(Nc2nccs2)n1 (stereo not given) | 13.3
14 | CCc1nccn1CC(=O)Nc1cccc(N2CCCC2)c1 | 17.1
15 | Fc1ccc(Cc2cccc(C3CCN(C4CCOCC4)CC3)n2)cc1 | 4.3
16 | CCn1cc(C(=O)N2CCOC(c3nc(-c4cccs4)no3)C2)cn1 (stereo not given) | 2.91
17 | CC(=O)N1C[C@@H](c2ccsc2)[C@@H]2CN(Cc3ccccc3Cl)CC[C@@H]21 | 3.16
18 | O=C(CCC1CCCC1)N1CCC(c2ncc3c(n2)CCNC3)CC1 | -3.91
19 | CC(c1ccccc1F)N(CC(N)=O)C1CC1 (stereo not given) | -46.3
20 | Cc1nc(NS(=O)(=O)c2cccc(F)c2C)no1 | 5.3
21 | Cc1noc(C)c1CN1CCN(Cc2nc(C3CC3)no2)CC1 | 31.4
22 | Cn1nccc1C1CCN(Cc2ccn(-c3ccccc3)n2)CC1 | 17.3

Row | SMILES | cytotoxicity at 10 µM [%]
23 | CS(=O)(=O)C1(C(=O)NC2CCc3nccn3C2)CCCC1 (stereo not given) | -14
24 | Cc1cccc(CN(Cc2ccccn2)Cc2ncc(C(C)(C)C)o2)c1 | 3.49
25 | O=C(c1cc(-c2ccccc2)nc2onc(C3CC3)c12)N1CC[C@H](O)C1 | -36.7
26 | Fc1ccc(NCc2ccncc2)c(OC(F)F)c1 | 10.5
27 | COCCCSc1ccc(NCc2ccc(C)cn2)cc1 | 15.8
28 | Cc1c(NCc2ccc(C#N)cc2)cccc1S(=O)(=O)NC1CC1 | 20.9
29 | CN(C(=O)CCC(F)(F)F)c1cccc2ncccc12 | 1.9
30 | CC(NC(=O)CSCC(N)=O)c1ccccc1Oc1ccccc1 (stereo not given) | 4.84
31 | Cc1cnn(Cc2cc(F)ccc2F)c1NC(=O)C1CCOCC1 | -0.303
32 | NC(=O)c1ccc(N2CCCCC2)c(NC(=O)c2ccc(F)cc2Cl)c1 | -4.2
33 | O=C(c1cccnc1)N1CCCC1C1CCN(Cc2ccccc2)CC1 (stereo not given) | -3.24
34 | CCOC(=O)N1CCN(C(=O)c2sc(-c3ccccc3)nc2C)CC1 | -3.08
35 | O=S(=O)(NCC1COCCO1)c1ccc(C2CCCCC2)cc1 (stereo not given) | 27.5
36 | Cc1cc(C)c(CNC(=O)NCC2Cc3ccccc3O2)c(=O)[nH]1 (stereo not given) | -5.21
37 | CN1CCC(CN(C)S(=O)(=O)CC2CCCCC2)CC1 | 0.304
38 | COc1ccc(C(C)NC(=O)N2CCNC(=O)CC2)cc1F (stereo not given) | 13.5
39 | Cc1ncccc1CNCC1COC2(CCCCC2)O1 (stereo not given) | -149
40 | c1cncc(-c2nnc(C3(c4ccc5c(c4)OCO5)CCOCC3)o2)c1 | 4.02
41 | CO[C@H]1CN(C(=O)OC(C)(C)C)CC1NCc1ccco1 (stereo not given in full) | -46.9
42 | O=C(c1ccccc1)N1CCCN(C(=O)c2ncncc2Cl)CC1 | 4.26
43 | CNC(=O)c1c(C)cccc1NCc1noc(C2CC2)n1 | 29.7
44 | Cn1ccc(NC(=O)NC2CCCN(c3ccccc3Cl)C2=O)n1 (stereo not given) | -49.4

Row | SMILES | cytotoxicity at 10 µM [%]
45 | COc1ccc(CN(C)c2nc3c(cnn3C)c(=O)[nH]2)c(OC)c1 | 58.9
46 | Cc1ccc(C(=O)NC2CCN(Cc3noc(CC(C)C)n3)CC2)s1 | -15.2
47 | CN(C)Cc1noc2c1CN(Cc1ccc[nH]1)CC2 | 7.01
48 | CN(C)Cc1cncc2c1CCN(CC(=O)N(C)C)C2 | -99.4
49 | CC(C)Nc1nc(-c2ccccc2)nc2c1CCN(C(=O)CC#N)CC2 | -104
50 | O=C(N[C@@H]1CN(Cc2ccoc2)C[C@@H]2CCCO[C@@H]21)C1CCC1 | -95.8
51 | O=C([C@H]1COC[C@H]2CN(C3CCCC3)C[C@H]21)N1CCOCC1 | -105
52 | Cn1cccc1C(=O)N1CCC2(CC1)CN(c1ccsc1)C(=O)CO2 | -76.9
53 | CCc1cc(N(C)Cc2ccnc(C)c2)n2nc(C)c(C)c2n1 | 61.6
54 | Cc1nc(CN2CCN(c3nc4c(s3)c(C)nn4C)CC2)cs1 | 15.6
55 | Nc1nc2c(c(N3CCN(C(=O)c4cccs4)CC3)n1)CCCC2 | 7.9
56 | Clc1cc(N2CCN3CCCCC3C2)nc2[nH]ccc12 (stereo not given) | -9.74
57 | C[C@@H]1CN(C2(C(=O)N3CCSCC3)Cc3ccccc3C2)C[C@H](C)O1 | 0.66
58 | Oc1cccc(CN2CCN(c3nccc(CCC(F)(F)F)n3)CC2)c1 | -18.7
59 | O=C(c1coc(COc2cccc3cnccc23)n1)N1CCSCC1 | -77.9
60 | Cc1cncc(C(=O)N2C[C@@H](C(=O)O)[C@H](C(C)C)C2)c1 | -4.31
61 | CCC[C@H]1CN(S(=O)(=O)c2ccc(-c3c(C)noc3C)s2)C[C@@H]1N | 8.4
62 | COCCNc1ncnc2c1CCN(C(=O)CC1CCC(=O)N1)CC2 (stereo not given) | 1.15
63 | Cc1ccc(NCCCNC(=O)C2CCCN(Cc3ccco3)C2)nc1 (stereo not given) | 3.15
64 | COc1ccnc(CN(C)C(=O)CSc2nnc(N)s2)c1 | 3.94
65 | CCn1ccc(C(=O)N2CCCN(Cc3ccccc3F)CC2)cc1=O | 9.47
66 | Cc1noc(C)c1CN(C)c1ncnc2onc(C)c12 | -20.7

Row | SMILES | cytotoxicity at 10 µM [%]
67 | CN(C)CC(Nc1nc(N)nc2c1CCNCC2)c1ccccc1 (stereo not given) | -2.92
68 | Cc1ccsc1CN1CCC(n2cc(C(O)c3ccccc3)nn2)CC1 (stereo not given) | 8.69
69 | Cc1cc(CC(C)NC(=O)Cc2cc(F)ccc2C)[nH]n1 (stereo not given) | -42.9
70 | O=C1NCCCC12CCN(Cc1ccc(SC3CCCCC3)o1)C2 (stereo not given) | -3.33
71 | CSc1cccc(CN(C)C(=O)Nc2nc(C)n(C)n2)c1 | 2.78
72 | COc1cccc(Cn2ncnc2CCC(C)N2CCN(C)CC2)c1 (stereo not given) | -4.05
73 | CCc1cnc(N)nc1NCc1ccc(OC)cc1OC | 14.7
74 | CCOC(=O)CC(NC(=O)c1cn(Cc2ccccc2F)nn1)C(C)C (stereo not given) | -0.99
75 | c1ccc(C(CC2CN(Cc3c[nH]cn3)CCO2)c2ccccc2)cc1 (stereo not given) | -5.54
76 | O=C1CN(Cc2cnc3c(-c4ccccc4)cnn3c2)CCCN1 | 3.32
77 | NCC(=O)N1CCCCC1c1ccc(F)cc1 (stereo not given) | -43.4
78 | CCC[C@H]1CN(Cc2cc(C#N)n(C)c2C)C[C@@H]1N(C)C | -152
79 | O=C(c1csnn1)N1CCc2[nH]nc(COc3cccc(Cl)c3)c2C1 | -60
80 | Cc1nc2ccccc2n1Cc1cc(C(=O)N2C[C@@H](C)O[C@@H](C)C2)no1 | 25.7
81 | CN1CC2(CCN(CCOCCO)CC2)CC(c2ccccc2)C1=O (stereo not given) | -9.88
82 | Cc1cnc(C)c(N2CCN(Cc3ccc(C)c(C)c3)CC2)n1 | 6.68
83 | Cc1cc(CC2COc3ccccc3C2)cnc1N (stereo not given) | 0.873
84 | CC(C)(C)c1nccc(C2(c3ccccc3Cl)CCNCC2)n1 | -1.15
85 | CCCn1cc(-c2ccnc(NC3CCCc4ccccc43)n2)c(C)n1 (stereo not given) | 81.4
86 | CC(=O)c1ccn(CC(=O)Nc2nn(CC3CC3)c3ccccc23)n1 | 9.34
87 | C=Cc1ccc(C(=O)N2CCCC(Nc3ccc(OC)cc3)C2)cc1 (stereo not given) | -12
88 | CCn1ccnc1CN1CCC(CCC(=O)Nc2ccccc2Cl)CC1 | -26.5

Row | SMILES | cytotoxicity at 10 µM [%]
89 | CN(C(=O)c1ccccn1)c1nc2c(s1)CCc1c-2cnn1C | 11.7
90 | Cc1cc(C)c2cc(CNCc3ccccc3)c3nn(C)c(=O)n3c2c1 | -1.47
91 | CC1CN(C)CCN1C(=O)c1cnn(-c2cccc(Cl)c2)c1 (stereo not given) | -8.68
92 | c1ccc(CCCN2CCN(c3ccc4nncn4n3)CC2)cc1 | 4.2
93 | O=C(c1cc(C2CC2)[nH]n1)N1CCN(Cc2ccc(Cl)cc2)CC1 | 37.2
94 | NC(=O)c1ccc(CNC(=O)Nc2cn[nH]c2)cc1 | -20.4
95 | Cc1nn(C)c(C)c1C1CCCN1Cc1cccc(OCC(N)=O)c1 (stereo not given) | -0.192
96 | CCc1nc(CN2CCCN(C(=O)CCc3ccco3)CC2)cs1 | 1.42
97 | O=C(NCC1CCC2(CCNCC2)CO1)c1cnccn1 (stereo not given) | 9.51
98 | CCOc1cc(CN[C@@H]2COC[C@H]2Cc2cc(C)no2)ccc1O | 14.8
99 | Cc1cccc(C(=O)N2CC[C@]3(C[C@H](OCc4ccccn4)CO3)C2)c1 | -70.9
100 | COc1ccc(CN2CCCC3(CCN(c4ccsc4)C3=O)C2)cc1 (stereo not given) | 6.92
101 | CCN(CC)[C@@H]1CN(C(=O)c2ccc(C#N)cc2)[C@@H]2CCCO[C@H]12 | -151
102 | CN(C)C(=O)CN1CCc2ncnc(NC3CCC3)c2CC1 | -94.4
103 | CN(C)C(=O)CN1CCC2(CCCN(Cc3cccnc3)C2)C1=O (stereo not given) | -103
104 | Cc1nc(C2(O)CCCNCC2)sc1CCOc1ccc(Cl)cc1 (stereo not given) | 12.7
105 | CC(C)CN1C(=O)C2(CCN(CC3CCOCC3)C2)c2ccccc21 (stereo not given) | -71.2
106 | Cc1ccc2c(n1)N(CCN(C)C)CCN(C(=O)c1cccs1)C2 | -69.8
107 | CN(C)[C@@H]1CCN(C(=O)Cc2cccs2)[C@H]1Cc1ccncc1 | -70.1
108 | Cn1cccc1C(=O)N1CCC2(CCN2c2ncccn2)C1 (stereo not given) | 10.7
109 | NC(=O)N1CCc2cc(C(=O)O)c(-c3ccsc3)nc2CC1 | 18.3
110 | CCC1=NN2C(=N)C(=Cc3cccn3-c3cccc(Cl)c3)C(=O)N=C2S1 | -5.7
